Assay outcomes from PubChem.
PPC-1+TRAIL kill: PPC-1 cancer cell killing with TRAIL present; PPC-1 cells + TRAIL, ATPLite viability luminescence; cell killing (% activity), % at 4 µM or 5 µM; 220,000 compounds, 0.41% hits; AID 1443;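 active = cell killing above 50% in the first pass at 4 µM, then a duplicate retest at 5 µM averaging 50% or more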;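 also: plate controls were cells with TRAIL plus DMSO for no effect and medium-only wells lacking cells for full effect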
FLuc stim CS: affects firefly luciferase, flagging false hits in luciferase stimulation screens | P08659 | ATPlite luciferase biochemical, luminescence, 10 min; 0 = ATP-free wells, 1 = DMSO control | activation factor at 10 µM | 200,000 tested, under 10 active | AID 1027;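 active = luciferase activation factor, scaled between plate controls, of at least 2 with compound at 10 µM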
Target sequence (P08659 whole entry, looked up): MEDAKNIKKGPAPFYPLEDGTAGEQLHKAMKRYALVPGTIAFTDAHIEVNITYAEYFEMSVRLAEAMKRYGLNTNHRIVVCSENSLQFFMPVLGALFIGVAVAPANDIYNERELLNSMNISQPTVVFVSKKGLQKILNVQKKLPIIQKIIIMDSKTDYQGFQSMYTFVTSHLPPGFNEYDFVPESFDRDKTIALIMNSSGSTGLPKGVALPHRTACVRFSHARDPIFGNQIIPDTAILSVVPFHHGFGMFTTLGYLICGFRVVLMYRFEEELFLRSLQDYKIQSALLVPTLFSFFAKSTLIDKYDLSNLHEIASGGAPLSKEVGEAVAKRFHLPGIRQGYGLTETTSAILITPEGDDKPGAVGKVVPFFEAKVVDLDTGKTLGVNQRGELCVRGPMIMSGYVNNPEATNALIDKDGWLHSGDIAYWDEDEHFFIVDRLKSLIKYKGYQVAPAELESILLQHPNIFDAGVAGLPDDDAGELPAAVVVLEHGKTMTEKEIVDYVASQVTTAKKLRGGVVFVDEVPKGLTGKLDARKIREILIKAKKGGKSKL
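Assay system: Luciferase/luciferin detection reagent, cell-free biochemical luciferase assay / Read-out: luciferase activation / Benchmarks: No-ATP low control, compound-free enzyme-plus-ATP high control / Medium: PBS buffer for ATP / Detection: luminescence measurement of luciferase light output / Schedule: 10 min at ambient temperature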
FLuc inh counter: inhibits firefly luciferase, flagging false hits in luciferase inhibition screens; P08659; ATPLite firefly luciferase biochemical luminescence, 10 min; inhibition, % at 10 µM; AID 1006; 200,000 compounds, 1.5% hits;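 active = inhibition above about 50% when tested at 10 µM, limit read from the data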
C8 TRAIL sens: sensitizes caspase-8 expressing cells to TRAIL. NB7+C8 cells + TRAIL, ATPlite viability luminescence. inhibition (viability loss, TRAIL sensitization), % at 10 µM. 360,000 compounds, 1% hits. AID 624354;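 active = compounds causing at least 50% loss of cell viability in the single-dose screen, relative to plate controls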
Active calls of the source: *. Compounds with a hit are over-represented: about 1.5% of the library has one in this group of screens.

For O=C1Nc2ccccc2N(C(=O)c2ccc(-c3ccccc3)cc2)C1c1nc2ccccc2[nH]1 (centres undefined) the results were C8 TRAIL sens 74*.
CCOC(=O)CNC(=O)CSc1nnc(NC(=O)c2ccc3c(c2)OCO3)s1 was read as C8 TRAIL sens 83*.
N#Cc1cnn(-c2nc3sc4c(c3c(=O)[nH]2)CCCC4)c1N was read as PPC-1+TRAIL kill 36, FLuc stim CS 0.4, FLuc inh counter 60* and C8 TRAIL sens 42.
`C[C@@H]1CN([C@@H](C)CO)C(=O)CCCn2nncc2CO[C@H]1CN(C)C(=O)Cc1ccccc1` gave C8 TRAIL sens -14.
COc1ccccc1NC(=O)c1c(C)nc2ccccc2c1C(=O)O was read as PPC-1+TRAIL kill 4 and C8 TRAIL sens 14.
For O=C(Nc1cccnc1)C1CCCN1S(=O)(=O)c1ccc(Cl)c(Cl)c1 (centres undefined) the results were PPC-1+TRAIL kill 3, FLuc stim CS 1, FLuc inh counter -4 and C8 TRAIL sens -2.
For O=C(CSC(=S)N1CCCC1)c1ccccc1 the results were C8 TRAIL sens 16.
Screening N/C(=N\OC(=O)c1cccc(F)c1)c1ccccn1 returned C8 TRAIL sens 56*.
COc1cc(S(=O)(=O)NCCOC23CC4CC(CC(C4)C2)C3)c(OC)cc1Cl was read as PPC-1+TRAIL kill 12, FLuc stim CS 1, FLuc inh counter -3 and C8 TRAIL sens 17.
`Cc1ccc(/C=N/NC(=O)c2nn(C)cc2Cl)cc1` gave PPC-1+TRAIL kill 43, FLuc stim CS 0.1, FLuc inh counter 86* and C8 TRAIL sens 68*.
For COc1cccc2oc3ccc(C#Cc4ccccn4)cc3c(=O)c12 the results were C8 TRAIL sens 69*.
Screening Cn1c(NC(=O)c2cc(-c3ccc4c(c3)OCO4)nc3ccccc23)cc(=O)n(C)c1=O returned PPC-1+TRAIL kill 41, FLuc stim CS 0.3, FLuc inh counter 72* and C8 TRAIL sens 38.
Screening O=C(COc1ccc(Cl)cc1Cl)Nc1cccnc1 returned PPC-1+TRAIL kill 16, FLuc stim CS 0.4, FLuc inh counter 58* and C8 TRAIL sens 32.
For CC1=NN(c2ccc(C)c(C)c2)C(=O)/C1=C\C=C\c1ccc([N+](=O)[O-])o1 the results were PPC-1+TRAIL kill 16, FLuc stim CS 1.1, FLuc inh counter -10 and C8 TRAIL sens 79*.
`NC(=O)c1ccc(NC(=O)CN2C(=O)NC(c3ccccc3)(c3ccccc3)C2=O)cc1` gave C8 TRAIL sens -8.
`COc1ccc(N=[N+]([O-])c2ccc(OC)cc2)cc1` gave C8 TRAIL sens 67*.
For C=CC(=O)Nc1cccc(Nc2nc(N[C@H]3CC[C@H](N(C)C)CC3)nc3c2ncn3C(C)C)c1 the results were C8 TRAIL sens 83*.
`CCOC(=O)N1CCC(Nc2c(-c3ccc(C)c(C)c3)c(=O)c2=O)CC1` gave PPC-1+TRAIL kill -2, FLuc stim CS 1.1, FLuc inh counter -8 and C8 TRAIL sens 58*.
`Cc1c(Cl)cccc1Nc1nc(N)nc(CSc2ncccn2)n1` gave PPC-1+TRAIL kill -10, FLuc stim CS 1, FLuc inh counter -4 and C8 TRAIL sens 91*.
For CNS(=O)(=O)c1ccc(NC(=O)c2ccoc2C)cc1 the results were PPC-1+TRAIL kill 4, FLuc stim CS 1, FLuc inh counter 2 and C8 TRAIL sens -1.
Cc1cc(N=Nc2ccccc2C(=O)O)c(C)c(C)c1O was read as PPC-1+TRAIL kill 7 and C8 TRAIL sens -13.
Screening C[C@H](NC(=O)NC1CCCc2ccccc21)C(=O)O (some centres undefined) returned PPC-1+TRAIL kill -10, FLuc stim CS 1.1, FLuc inh counter -9 and C8 TRAIL sens -4.
For C/C(=N\OCC(=O)Nc1ccccc1C(=O)O)c1cccs1 the results were PPC-1+TRAIL kill 11, FLuc stim CS 0.8, FLuc inh counter 21 and C8 TRAIL sens 2.
`CC(C)c1cc(C(=O)N/N=C/c2ccoc2)cs1` gave C8 TRAIL sens 9.
O=C(/C=C/c1ccc(Cl)cc1Cl)N1CCc2ccccc21 was read as PPC-1+TRAIL kill 38, FLuc stim CS 0.4, FLuc inh counter 63* and C8 TRAIL sens 61*.
